From ChEMBL document CHEMBL5244263, “Studies on fragment-based design of allosteric inhibitors of human factor XIa” (Bioorg Med Chem, 2020)
Activity calls are given as the source filed them. The rule behind the calls is not given here.

Columns and labels:
Coagulation factor XI [1] = target: T1, Coagulation factor XI (Homo sapiens, UniProt P03951); experiment: Inhibition of human FXIa using S-2366 as chromogenic substrate preincubated with enzyme for 10 mins followed by substrate addition by spectrophotometric analysis
T1 sequence (P03951 19-387 limits assumed): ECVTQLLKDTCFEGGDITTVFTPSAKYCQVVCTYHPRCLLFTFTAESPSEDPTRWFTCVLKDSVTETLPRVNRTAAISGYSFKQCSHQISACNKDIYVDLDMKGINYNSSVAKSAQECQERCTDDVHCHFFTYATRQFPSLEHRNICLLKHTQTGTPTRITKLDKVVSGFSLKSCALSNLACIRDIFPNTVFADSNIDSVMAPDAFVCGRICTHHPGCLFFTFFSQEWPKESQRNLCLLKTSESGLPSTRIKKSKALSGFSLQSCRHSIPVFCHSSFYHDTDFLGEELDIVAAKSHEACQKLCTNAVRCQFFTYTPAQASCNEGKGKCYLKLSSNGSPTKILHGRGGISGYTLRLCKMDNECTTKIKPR
T1 sequence (P03951 388-625 limits assumed): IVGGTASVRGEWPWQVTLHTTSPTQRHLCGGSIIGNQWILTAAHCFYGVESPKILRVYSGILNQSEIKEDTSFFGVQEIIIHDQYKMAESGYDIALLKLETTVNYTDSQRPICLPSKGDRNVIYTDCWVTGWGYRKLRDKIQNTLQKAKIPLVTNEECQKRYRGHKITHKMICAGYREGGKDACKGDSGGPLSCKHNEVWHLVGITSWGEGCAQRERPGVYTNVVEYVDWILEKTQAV

Coagulation factor XI [2] = target: T1, Coagulation factor XI; experiment: Inhibition of human FXIa using S-2366 as chromogenic substrate preincubated with enzyme for 10 mins followed by substrate addition by spectrophotometric analysis relative to control; set-up: concentration or dose not given beside the values
Summary of the method: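 hFXIa (0.765 nM final) preincubated with inhibitor or reference solution for 10 min at 37 °C in pH 7.4 buffer (50 mM Tris-HCl, 150 mM NaCl, 0.1% PEG8000, 0.02% Tween80). S-2366 (345 μM final) then added, and residual activity read on a microplate reader.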

[3] = target: Prothrombin (Homo sapiens) (UniProt P00734); experiment: Inhibition of human thrombin at 500 uM by chromogenic substrate hydrolysis assay
[4] = target: T2, Coagulation factor VII (Homo sapiens) (UniProt P08709); experiment: Inhibition of FVIIa (unknown origin) at 500 uM by chromogenic substrate hydrolysis assay
T2 sequence (whole entry): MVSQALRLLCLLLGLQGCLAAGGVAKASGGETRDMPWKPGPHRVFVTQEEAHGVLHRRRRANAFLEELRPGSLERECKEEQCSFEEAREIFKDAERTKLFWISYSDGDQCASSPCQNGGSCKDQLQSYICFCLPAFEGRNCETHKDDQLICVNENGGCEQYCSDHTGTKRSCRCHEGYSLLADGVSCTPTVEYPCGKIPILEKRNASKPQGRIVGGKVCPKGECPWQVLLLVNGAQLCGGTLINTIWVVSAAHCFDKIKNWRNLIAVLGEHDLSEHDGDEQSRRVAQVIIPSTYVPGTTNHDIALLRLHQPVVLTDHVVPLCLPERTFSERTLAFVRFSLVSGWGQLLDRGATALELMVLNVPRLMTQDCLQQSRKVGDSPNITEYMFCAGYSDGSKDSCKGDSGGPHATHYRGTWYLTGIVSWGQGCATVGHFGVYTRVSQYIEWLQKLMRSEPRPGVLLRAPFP

[5] = target: Coagulation factor IX (Homo sapiens) (UniProt P00740); experiment: Inhibition of human FIXa at 500 uM by chromogenic substrate hydrolysis assay
Chain of Coagulation factor IX (Homo sapiens) (P00740 47-191 limits assumed): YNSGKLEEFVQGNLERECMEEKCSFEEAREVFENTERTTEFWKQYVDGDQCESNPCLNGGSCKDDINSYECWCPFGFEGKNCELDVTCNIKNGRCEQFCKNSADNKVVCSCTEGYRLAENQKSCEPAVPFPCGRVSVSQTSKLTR
Chain of Coagulation factor IX (Homo sapiens) (P00740 227-461 limits assumed): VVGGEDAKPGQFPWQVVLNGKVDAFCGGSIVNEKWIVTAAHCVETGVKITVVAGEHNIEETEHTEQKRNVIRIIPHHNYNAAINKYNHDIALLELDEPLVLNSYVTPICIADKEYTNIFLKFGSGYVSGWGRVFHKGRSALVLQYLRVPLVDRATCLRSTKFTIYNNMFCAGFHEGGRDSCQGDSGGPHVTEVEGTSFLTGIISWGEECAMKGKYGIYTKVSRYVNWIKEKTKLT

[6] = target: Coagulation factor X (Homo sapiens) (UniProt P00742); experiment: Inhibition of human FXa using methoxycarbonyl-D-cyclohexylglycyl-Gly-Arg-p-nitroanilide as substrate at 500 uM by chromogenic substrate hydrolysis assay
Chain of Coagulation factor X (Homo sapiens) (P00742 41-179 limits assumed): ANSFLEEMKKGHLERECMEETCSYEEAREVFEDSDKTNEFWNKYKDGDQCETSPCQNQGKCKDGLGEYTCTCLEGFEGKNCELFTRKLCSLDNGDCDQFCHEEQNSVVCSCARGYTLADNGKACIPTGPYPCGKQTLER
Chain of Coagulation factor X (Homo sapiens) (P00742 235-488 limits assumed): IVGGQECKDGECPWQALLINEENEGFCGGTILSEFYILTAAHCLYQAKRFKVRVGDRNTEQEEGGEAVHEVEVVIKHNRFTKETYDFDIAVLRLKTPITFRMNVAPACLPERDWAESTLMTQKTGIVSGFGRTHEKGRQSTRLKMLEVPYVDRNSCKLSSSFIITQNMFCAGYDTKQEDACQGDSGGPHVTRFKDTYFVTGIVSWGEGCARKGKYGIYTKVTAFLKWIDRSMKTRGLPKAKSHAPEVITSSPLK

[7] = target: Plasma kallikrein (Homo sapiens) (UniProt P03952); experiment: Inhibition of Kallikrein in human plasma at 500 uM by chromogenic substrate hydrolysis assay; type: cell-free
Chain of Plasma kallikrein (Homo sapiens) (P03952 20-390 limits assumed): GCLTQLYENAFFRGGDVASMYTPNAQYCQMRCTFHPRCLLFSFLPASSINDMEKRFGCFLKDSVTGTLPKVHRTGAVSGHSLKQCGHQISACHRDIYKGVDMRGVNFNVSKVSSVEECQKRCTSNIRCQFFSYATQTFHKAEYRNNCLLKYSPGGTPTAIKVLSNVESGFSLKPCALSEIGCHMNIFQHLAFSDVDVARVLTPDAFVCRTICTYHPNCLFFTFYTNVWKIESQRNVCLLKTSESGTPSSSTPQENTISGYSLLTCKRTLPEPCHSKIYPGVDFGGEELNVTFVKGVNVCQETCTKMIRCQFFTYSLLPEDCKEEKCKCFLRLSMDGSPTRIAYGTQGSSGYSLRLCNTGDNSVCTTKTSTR
Chain of Plasma kallikrein (Homo sapiens) (P03952 391-638 limits assumed): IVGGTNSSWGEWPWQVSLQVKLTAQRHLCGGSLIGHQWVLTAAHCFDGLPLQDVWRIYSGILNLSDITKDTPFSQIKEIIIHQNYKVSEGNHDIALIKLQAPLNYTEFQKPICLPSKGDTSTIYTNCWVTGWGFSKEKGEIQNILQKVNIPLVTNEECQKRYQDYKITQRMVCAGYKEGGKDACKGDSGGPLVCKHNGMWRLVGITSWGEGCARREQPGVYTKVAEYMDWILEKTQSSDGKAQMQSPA

Bos taurus = organism: Bos taurus; experiment: Inhibition of bovine trypsin using S-2222 as chromogenic substrate at 500 uM by chromogenic substrate hydrolysis assay
[8] = target: Chymotrypsinogen A (Bos taurus) (UniProt P00766); experiment: Inhibition of bovine alpha-chymotrypsin at 500 uM by chromogenic substrate hydrolysis assay
Homo sapiens [9] = organism: Homo sapiens; experiment: Selectivity for inhibition of human FXIa over human thrombin
Homo sapiens [10] = organism: Homo sapiens; experiment: Selectivity for inhibition of human FXIa over FVIIa (unknown origin)
Homo sapiens [11] = organism: Homo sapiens; experiment: Selectivity for inhibition of human FXIa over human FIXa
Homo sapiens [12] = organism: Homo sapiens; experiment: Selectivity for inhibition of human FXIa over human FXa
Homo sapiens [13] = organism: Homo sapiens; experiment: Selectivity for inhibition of human FXIa over Kallikrein in human plasma; type: cell-free
[14] = Selectivity for inhibition of human FXIa over bovine trypsin
[15] = Selectivity for inhibition of human FXIa over bovine alpha-chymotrypsin

| Structure (SMILES) | IC50 (Coagulation factor XI [1]) [µM] | inhibition (Coagulation factor XI [2]) [%] | inhibition [3] | inhibition [4] | inhibition [5] | inhibition [6] | inhibition [7] | inhibition (Bos taurus) | inhibition [8] | Selectivity ratio (Homo sapiens [9]) | Selectivity ratio (Homo sapiens [10]) | Selectivity ratio (Homo sapiens [11]) | Selectivity ratio (Homo sapiens [12]) | Selectivity ratio (Homo sapiens [13]) | Selectivity ratio [14] | Selectivity ratio [15] |
| --- | --- | --- | --- | --- | --- | --- | --- | --- | --- | --- | --- | --- | --- | --- | --- | --- |
| O=c1c2ccccc2nc(-c2ccc(OS(=O)(=O)O)cc2)n1CCCCCCCn1cc(Cn2c(-c3ccc(OS(=O)(=O)O)cc3)nc3ccccc3c2=O)nn1 | 51 | 103 | inactive | inactive | inactive | inactive | inactive | inactive | inactive | > 63 | > 63 | > 63 | > 63 | > 63 | > 63 | > 63 |
| O=c1c2ccccc2nc(-c2ccc(OS(=O)(=O)O)cc2)n1CCCCCn1c(-c2ccc(OS(=O)(=O)O)cc2)nc2ccccc2c1=O | 49 | 92 | inactive | inactive | inactive | inactive | inactive | inactive | inactive | > 63 | > 63 | > 63 | > 63 | > 63 | > 63 | > 63 |
| O=c1c2ccccc2nc(-c2ccc(OS(=O)(=O)O)cc2)n1CCCCCCn1c(-c2ccc(OS(=O)(=O)O)cc2)nc2ccccc2c1=O | 34 | 87 | inactive | inactive | inactive | inactive | inactive | inactive | inactive | > 63 | > 63 | > 63 | > 63 | > 63 | > 63 | > 63 |
| O=c1c2ccccc2nc(-c2cccc(OS(=O)(=O)O)c2)n1CCCCCn1c(-c2cccc(OS(=O)(=O)O)c2)nc2ccccc2c1=O | 89 | 96 | inactive | inactive | inactive | inactive | inactive | inactive | inactive | > 63 | > 63 | > 63 | > 63 | > 63 | > 63 | > 63 |
| O=c1c2ccccc2nc(-c2ccc(OS(=O)(=O)O)cc2)n1Cc1ccccc1Cn1c(-c2ccc(OS(=O)(=O)O)cc2)nc2ccccc2c1=O | 57 | 87 | inactive | inactive | inactive | inactive | inactive | inactive | inactive | > 63 | > 63 | > 63 | > 63 | > 63 | > 63 | > 63 |
| O=c1c2ccccc2nc(-c2cccc(OS(=O)(=O)O)c2)n1Cc1cccc(Cn2c(-c3cccc(OS(=O)(=O)O)c3)nc3ccccc3c2=O)c1 | 60 | 92 | inactive | inactive | inactive | inactive | inactive | inactive | inactive | > 63 | > 63 | > 63 | > 63 | > 63 | > 63 | > 63 |
| O=c1c2ccccc2nc(-c2ccc(OS(=O)(=O)O)cc2)n1CCCCCCCCCCCCn1cc(Cn2c(-c3ccc(OS(=O)(=O)O)cc3)nc3ccccc3c2=O)nn1 | 35 | 112 | inactive | inactive | inactive | inactive | inactive | inactive | inactive | > 63 | > 63 | > 63 | > 63 | > 63 | > 63 | > 63 |
| O=c1c2ccccc2nc(-c2ccc(OS(=O)(=O)O)cc2)n1CCCCCCCn1c(-c2ccc(OS(=O)(=O)O)cc2)nc2ccccc2c1=O | 23 | 96 | inactive | inactive | inactive | inactive | inactive | inactive | inactive | > 63 | > 63 | > 63 | > 63 | > 63 | > 63 | > 63 |
| O=c1c2ccccc2nc(-c2cccc(OS(=O)(=O)O)c2)n1CCOCCn1c(-c2cccc(OS(=O)(=O)O)c2)nc2ccccc2c1=O | 401 | 94 | inactive | inactive | inactive | inactive | inactive | inactive | inactive | > 63 | > 63 | > 63 | > 63 | > 63 | > 63 | > 63 |
| O=c1c2ccccc2nc(-c2cccc(OS(=O)(=O)O)c2)n1Cc1ccccc1Cn1c(-c2cccc(OS(=O)(=O)O)c2)nc2ccccc2c1=O | 94 | 93 | inactive | inactive | inactive | inactive | inactive | inactive | inactive | > 63 | > 63 | > 63 | > 63 | > 63 | > 63 | > 63 |
| O=c1c(OS(=O)(=O)O)c(-c2ccc(OS(=O)(=O)O)c(OS(=O)(=O)O)c2)oc2cc(OS(=O)(=O)O)cc(OCc3cn(CCCCCCCCCn4c(-c5ccc(OS(=O)(=O)O)cc5)nc5ccccc5c4=O)nn3)c12 | 37 |  | inactive | inactive | inactive | inactive | inactive | inactive | inactive |  |  |  |  |  |  |  |
| O=c1c(OS(=O)(=O)O)c(-c2ccc(OS(=O)(=O)O)c(OS(=O)(=O)O)c2)oc2cc(OS(=O)(=O)O)cc(OCc3cn(CCCCCCCn4c(-c5ccc(OS(=O)(=O)O)cc5)nc5ccccc5c4=O)nn3)c12 | 139 |  | inactive | inactive | inactive | inactive | inactive | inactive | inactive |  |  |  |  |  |  |  |
| O=c1c(OS(=O)(=O)O)c(-c2ccc(OS(=O)(=O)O)c(OS(=O)(=O)O)c2)oc2cc(OS(=O)(=O)O)cc(OCc3cn(CCCCCCCCCCn4c(-c5ccc(OS(=O)(=O)O)cc5)nc5ccccc5c4=O)nn3)c12 | 51 |  | inactive | inactive | inactive | inactive | inactive | inactive | inactive |  |  |  |  |  |  |  |
| O=c1c(OS(=O)(=O)O)c(-c2ccc(OS(=O)(=O)O)c(OS(=O)(=O)O)c2)oc2cc(OS(=O)(=O)O)cc(OCc3cn(CCCCCCCCn4c(-c5ccc(OS(=O)(=O)O)cc5)nc5ccccc5c4=O)nn3)c12 | 133 |  | inactive | inactive | inactive | inactive | inactive | inactive | inactive |  |  |  |  |  |  |  |
